According to ChEMBL document CHEMBL3763072, “Structure activity relationship studies on chemically non-reactive glycine sulfonamide inhibitors of diacylglycerol lipase” (Bioorg Med Chem, 2016):
Values belong to the compound of their own block, whether it stands above or below them. The source made the active and inactive calls. The rule behind the calls is not given here.

What was measured:
[1] = biological target: T1, Monoglyceride lipase (Homo sapiens) (UniProt Q99685); experiment: Inhibition of MAGL (unknown origin) at 30 uM
T1 sequence (whole entry): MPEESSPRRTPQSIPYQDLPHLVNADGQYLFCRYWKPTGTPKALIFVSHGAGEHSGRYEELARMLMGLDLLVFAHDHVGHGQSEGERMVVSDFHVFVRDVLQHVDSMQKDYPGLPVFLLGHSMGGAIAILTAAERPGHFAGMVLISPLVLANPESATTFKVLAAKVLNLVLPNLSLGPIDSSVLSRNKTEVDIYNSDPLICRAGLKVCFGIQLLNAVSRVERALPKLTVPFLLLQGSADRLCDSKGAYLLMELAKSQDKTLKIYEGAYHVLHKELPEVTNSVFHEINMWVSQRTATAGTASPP

[2] = Metabolic stability in mouse liver microsomes assessed as residual compound at 3 uM preincubated for 2 mins followed by NADPH addition measured after 10 mins by LC-MS analysis; type: ADME; details: read-out: Stability
[3] = Metabolic stability in rat liver microsomes assessed as residual compound at 3 uM preincubated for 2 mins followed by NADPH addition measured after 10 mins by LC-MS analysis; type: ADME; details: read-out: Stability
[4] = Metabolic stability in human liver microsomes assessed as residual compound at 3 uM preincubated for 2 mins followed by NADPH addition measured after 10 mins by LC-MS analysis; type: ADME; details: read-out: Stability
[5] = biological target: T2, Diacylglycerol lipase-alpha (Homo sapiens, UniProt Q9Y4D2); experiment: Inhibition of full length human C-terminal HA-tagged DAGLalpha expressed in HEK293 cell membrane using DAG as substrate incubated for 20 mins by LC-MS analysis; type: cell-based
T2 sequence (Q9Y4D2 whole entry): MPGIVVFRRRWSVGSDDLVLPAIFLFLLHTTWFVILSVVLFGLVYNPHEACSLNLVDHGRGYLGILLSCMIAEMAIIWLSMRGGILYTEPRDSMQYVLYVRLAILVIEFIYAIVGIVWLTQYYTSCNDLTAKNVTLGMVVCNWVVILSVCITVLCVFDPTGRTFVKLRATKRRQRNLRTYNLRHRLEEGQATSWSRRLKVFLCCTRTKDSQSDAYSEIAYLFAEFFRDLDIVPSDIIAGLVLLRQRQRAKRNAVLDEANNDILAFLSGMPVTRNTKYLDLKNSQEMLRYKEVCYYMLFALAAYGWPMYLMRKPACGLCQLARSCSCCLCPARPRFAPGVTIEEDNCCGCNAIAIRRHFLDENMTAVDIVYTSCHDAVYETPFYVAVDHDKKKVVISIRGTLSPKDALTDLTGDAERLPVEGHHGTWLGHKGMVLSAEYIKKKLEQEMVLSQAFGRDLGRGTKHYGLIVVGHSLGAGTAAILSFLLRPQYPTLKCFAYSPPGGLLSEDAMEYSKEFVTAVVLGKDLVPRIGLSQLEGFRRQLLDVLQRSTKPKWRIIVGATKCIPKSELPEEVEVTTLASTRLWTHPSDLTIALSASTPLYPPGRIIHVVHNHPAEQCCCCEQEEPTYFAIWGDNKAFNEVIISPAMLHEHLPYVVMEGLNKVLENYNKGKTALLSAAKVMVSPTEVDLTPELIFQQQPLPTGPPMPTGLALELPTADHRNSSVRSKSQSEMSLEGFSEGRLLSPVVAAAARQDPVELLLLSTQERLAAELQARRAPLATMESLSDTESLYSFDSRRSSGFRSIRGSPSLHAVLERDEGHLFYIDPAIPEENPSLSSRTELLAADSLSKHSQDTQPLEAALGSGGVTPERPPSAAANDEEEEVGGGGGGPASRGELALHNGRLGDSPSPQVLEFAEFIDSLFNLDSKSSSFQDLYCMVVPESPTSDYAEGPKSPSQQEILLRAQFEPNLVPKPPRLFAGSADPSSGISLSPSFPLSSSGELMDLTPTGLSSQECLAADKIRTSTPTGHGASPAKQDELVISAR
How it was run: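 Cell-free DAGL-α enzyme assay run at pH 6.5. IC50 values are reported, with replicate counts (n) given per value.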

[6] = biological target: T3, Diacylglycerol lipase-beta (Homo sapiens, UniProt Q8NCG7); experiment: Inhibition of DAGLbeta (unknown origin)
T3 sequence (Q8NCG7 whole entry): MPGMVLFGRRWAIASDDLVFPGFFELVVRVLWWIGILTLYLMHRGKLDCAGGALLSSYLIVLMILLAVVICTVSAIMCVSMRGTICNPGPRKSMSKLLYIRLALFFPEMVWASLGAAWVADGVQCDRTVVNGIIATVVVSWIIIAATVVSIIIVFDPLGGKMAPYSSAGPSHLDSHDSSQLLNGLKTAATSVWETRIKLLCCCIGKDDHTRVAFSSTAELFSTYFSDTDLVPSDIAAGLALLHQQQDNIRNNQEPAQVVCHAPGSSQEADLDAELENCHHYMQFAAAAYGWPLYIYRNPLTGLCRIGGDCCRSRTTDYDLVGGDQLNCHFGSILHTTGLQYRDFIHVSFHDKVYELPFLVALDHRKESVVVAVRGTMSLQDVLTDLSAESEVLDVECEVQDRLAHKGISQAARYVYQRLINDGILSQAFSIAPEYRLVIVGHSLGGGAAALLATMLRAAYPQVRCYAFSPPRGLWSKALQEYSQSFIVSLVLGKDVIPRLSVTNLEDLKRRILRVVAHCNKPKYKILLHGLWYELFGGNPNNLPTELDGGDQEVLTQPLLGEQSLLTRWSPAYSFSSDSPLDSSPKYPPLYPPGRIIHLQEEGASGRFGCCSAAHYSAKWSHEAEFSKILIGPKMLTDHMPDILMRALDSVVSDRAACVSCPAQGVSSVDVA

[7] = biological target: T2, Diacylglycerol lipase-alpha; experiment: Inhibition of full length human C-terminal HA-tagged DAGLalpha expressed in HEK293 cells using DAG as substrate assessed as reduction in intracellular 2-AG level incubated for 20 mins by LC-MS analysis; type: cell-based
Mus musculus = experiment: In vivo inhibition of DAGLalpha in ip dosed mouse assessed as reduction in 2-AG level in liver; type: functional, organism-based
[8] = Dissociation constant, pKa of compound at pH 2 to […] by spectrophotometric titration method; type: physicochemical
physchem = details: octanol/phosphate buffer, pH 7.4

Structure (SMILES): CC1(C)CCc2cc(S(=O)(=O)N(CC(=O)O)Cc3cccc(-c4ccccc4)c3)ccc2O1
remaining at 10 min, 3 µM [2]: 87%
remaining at 10 min, 3 µM [3]: 67%
remaining at 10 min, 3 µM [4]: 77%

Structure (SMILES): O=C(O)CN(C1(c2cccc(-c3cc(Cl)cc(Cl)c3)c2)CCC1)S(=O)(=O)c1ccccc1Cl
IC50 [5]: 510 nM

Structure (SMILES): CC1(C)CCc2cc(S(=O)(=O)N(CC(=O)O)Cc3cccc4cccnc34)ccc2O1
pKa [8]: 2
logD (physchem): 0.5
IC50 [5]: 13500 nM

Continued, in another order:

inhibition [1]: inactive
Structure (SMILES): O=C(O)CN(C1(c2cccc(-c3ccc(Cl)cc3Cl)c2)CCC1)S(=O)(=O)c1ccc(Cl)c(Cl)c1

IC50 [5]: 30 nM
Structure (SMILES): O=C(O)CN(Cc1ccc(-c2ccc(Cl)cc2Cl)cc1)S(=O)(=O)c1ccc(OC(F)F)cc1

IC50 [6]: 40 nM
inhibition [1]: inactive
IC50 [7]: 14.3 nM
IC50 [5]: 2.4 nM
Structure (SMILES): O=C(O)CN(c1cccc(-c2cccc(Cl)c2Cl)c1)S(=O)(=O)c1ccc(OC(F)F)cc1
inhibition (Mus musculus): Active
